Bioassay records (PubChem BioAssay)
Sampled rows, rich in hits. Any-hit rate of the full collection: about 3.1%.
hERG protect: hERG (human) protection from proarrhythmic block; 310,000 tested, 0.51% active; CHO-hERG, FluxOR thallium flux, dofetilide IC70 present; activation (rescue from dofetilide block), less the hit threshold, % at 10 µM; Q12809;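 active = activation above the mean of controls blocked by dofetilide plus 5 SD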;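 note: thallium influx through hERG after potassium depolarization seen as dye fluorescence rise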
KCNK3 inh: human KCNK3 channel inhibition, primary screen; O14649; CHO-KCNK3 thallium flux, FluxOR fluorescence; stronger effect = lower value; B-score at 10 µM; 340,000 tested, 0.84% active;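 active = B-score under library mean minus 4 SD, starting fluorescence ratio at most library mean plus 5 SD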;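 note: more negative B-score means stronger inhibition of thallium flux through KCNK3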
Target sequence (O14649 whole entry, looked up): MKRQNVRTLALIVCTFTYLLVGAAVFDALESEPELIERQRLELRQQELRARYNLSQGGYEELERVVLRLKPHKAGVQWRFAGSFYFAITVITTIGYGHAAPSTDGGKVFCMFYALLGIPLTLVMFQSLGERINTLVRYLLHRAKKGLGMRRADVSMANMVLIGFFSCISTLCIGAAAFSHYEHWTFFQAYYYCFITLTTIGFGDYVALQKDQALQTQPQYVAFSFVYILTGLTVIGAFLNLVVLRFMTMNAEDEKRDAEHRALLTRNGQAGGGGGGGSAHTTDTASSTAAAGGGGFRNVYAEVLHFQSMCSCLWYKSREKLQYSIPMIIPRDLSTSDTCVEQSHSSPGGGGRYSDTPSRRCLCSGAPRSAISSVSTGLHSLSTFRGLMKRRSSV
KCNQ1 act: human KCNQ1 channel potentiation or activation | 310,000 tested, 0.35% active | AID 2648 | B-score at 10 µM | P51787 | CHO-K1 KCNQ1, thallium flux FluxOR fluorescence; stronger effect = higher value;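 active = fluorescence ratio B-score, a plate-corrected score, at least three library SD, with initial intensity B-score within 5 SD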
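Medium – assay buffer, equal DMSO in all wells · Material – CHO-K1 cell line with stable KCNQ1 potassium channel expression · Signal – kinetic FluxOR thallium fluorescence, 10-s 1-Hz baseline, 110-s post-stimulus read · Compound – single concentration per compound, DMSO matched to controls · Schedule – 37 °C overnight plating, 90-min dark dye load, 20-min compound pretreatment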
KCNK9 inh: blocks the human KCNK9 two-pore domain potassium channel | Q9NPC2 | HEK293 KCNK9, FluxOR thallium flux fluorescence; stronger effect = lower value | B-score at 10 µM | 310,000 tested, 1.2% active | AID 488922;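 active = ratio B-score over 3 SD below the library mean, with starting fluorescence within 5 SD of its mean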;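 note: negative B-score means less thallium flux so channel inhibition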
KCNQ1 inh: inhibitors of human KCNQ1 potassium channel; P51787; CHO-K1 KCNQ1, FluxOR thallium flux fluorescence; stronger effect = higher value; B-score at 10 µM; 310,000 tested, 1.3% active; AID 2642;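 active = compounds whose thallium flux B-score, printed positive for inhibition, exceeds three library SD while starting fluorescence stays within three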;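 note: channel opened by potassium depolarization with thallium stimulus after 20 min compound exposure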
KCNK9 block conf: confirmation of human KCNK9 potassium channel inhibitors | shares compounds with KCNK9 inh | HEK293 KCNK9 cells, FluxOR thallium flux fluorescence | inhibition, % at 10 µM | 4,900 tested, 43% active | AID 492992;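 active = thallium signal inhibited by more than 5 SD of the compound-free buffer control wells, on both duplicate plates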;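 note: 0% = assay buffer control wells without compound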
Kir2-1 spec: selectivity of KCNK9 modulators against mouse Kir2.1. shares compounds with KCNK9 inh. Kir2.1 cells, FluxOR thallium flux fluorescence. inhibition, % at 10 µM. 4,900 tested, 4% active. AID 492993;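 active = thallium signal drop more than 5 SD beyond the mean of the no-compound control wells, seen in both duplicate plates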;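 note: signal is fluorescence rise after thallium addition divided by baseline fluorescence; plate controls were assay buffer only for no effect and full block by chlorpromazine control for full effect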
KCNK9 uninduced: non-induced cell nonspecific activity of KCNK9 modulators; shares compounds with KCNK9 inh; non-induced KCNK9-HEK293, FluxOR thallium flux; inhibition, % at 10 µM; 4,900 tested, 40% active;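 active = thallium signal drop beyond 5 SD of the untreated control mean, on both duplicate plates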;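 note: plate controls were buffer only IC0 wells for no effect and SID17386958 at its maximal inhibitory level for full effect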
Starred values were filed as active, the others as inactive.

What do the screens show for `CSCC[C@H](NS(=O)(=O)c1ccc(C(C)=O)cc1)c1nnc2ccccn12`?
hERG protect: -4; KCNK3 inh: inactive; KCNQ1 act: inactive; KCNK9 inh: inactive; KCNQ1 inh: inactive

What do the screens show for `Nc1c(-c2ccccc2)c(CSc2nc3ccccc3[nH]2)nn1-c1ccc(Cl)cc1`?
hERG protect: -8; KCNK3 inh: inactive; KCNQ1 act: inactive; KCNK9 inh: -9.3*; KCNQ1 inh: inactive; KCNK9 block conf: 60%*; Kir2-1 spec: inactive; KCNK9 uninduced: 28%*

Results for CCOc1ccccc1CNC(=O)CCc1cn(CC)c2ccccc12 ?
hERG protect: -6; KCNK3 inh: inactive; KCNQ1 act: inactive; KCNK9 inh: inactive; KCNQ1 inh: inactive; KCNK9 block conf: inactive; Kir2-1 spec: inactive; KCNK9 uninduced: inactive

What do the screens show for `COc1cc(C2CC(=O)c3cnc(NC(=O)c4ccco4)nc3C2)cc(OC)c1OC` (stereo unspecified)?
hERG protect: -7; KCNK3 inh: inactive; KCNQ1 act: inactive; KCNK9 inh: inactive; KCNQ1 inh: inactive

Results for CCCC(=O)c1cc2c(cc1NC(=O)c1ccccc1F)OCCO2 ?
hERG protect: -7; KCNK3 inh: inactive; KCNQ1 act: inactive; KCNK9 inh: inactive; KCNQ1 inh: inactive

Results for CCCCCN(C(=O)CCC(=O)OCCOc1cccc(C)c1)c1c(N)n(CCCC)c(=O)[nH]c1=O ?
hERG protect: -8; KCNK3 inh: inactive; KCNQ1 act: inactive; KCNK9 inh: inactive; KCNQ1 inh: inactive

How did O/N=C/c1cc(Br)ccc1OCc1ccc(F)cc1 do in these assays?
hERG protect: -6; KCNK3 inh: inactive; KCNQ1 act: inactive; KCNK9 inh: inactive; KCNQ1 inh: inactive

What do the screens show for `Cc1ccccc1-c1ocnc1C(=O)Nc1ccccc1NC(=O)c1ccccn1`?
hERG protect: -13; KCNK3 inh: inactive; KCNQ1 act: inactive; KCNK9 inh: -8.7*; KCNQ1 inh: inactive; KCNK9 block conf: 38%*; Kir2-1 spec: inactive; KCNK9 uninduced: inactive

Results for C[C@H](CO)N1C[C@H](C)[C@@H](CN(C)S(C)(=O)=O)Oc2ccc(N(C)C)cc2C1=O ?
KCNK3 inh: inactive

Results for CCNCC(=O)N1c2ccccc2CCc2ccc(NC(=O)OCC)cc21 ?
hERG protect: -11; KCNK3 inh: inactive; KCNQ1 act: inactive; KCNK9 inh: -11*; KCNQ1 inh: inactive; KCNK9 block conf: 54%*; Kir2-1 spec: inactive; KCNK9 uninduced: 34%*

How did CN1CCN(C(=O)CCCN2C(=O)/C(=C/c3cccc(Br)c3)SC2=S)CC1 do in these assays?
hERG protect: -21; KCNK3 inh: inactive; KCNQ1 act: inactive; KCNK9 inh: inactive; KCNQ1 inh: inactive; KCNK9 block conf: inactive; Kir2-1 spec: inactive; KCNK9 uninduced: inactive

What do the screens show for `CCCn1cnnc1CNC(=O)C1CCC(=O)N(CCCc2ccccc2)C1` (stereo unspecified)?
hERG protect: -3; KCNK3 inh: inactive; KCNQ1 act: inactive; KCNK9 inh: inactive; KCNQ1 inh: inactive

What do the screens show for `O=C(O)CN1C(=O)/C(=C\c2cc(Br)ccc2OCc2ccccc2F)SC1=S`?
hERG protect: -9; KCNK3 inh: inactive; KCNQ1 act: inactive; KCNK9 inh: inactive; KCNQ1 inh: inactive; KCNK9 block conf: inactive; Kir2-1 spec: inactive; KCNK9 uninduced: inactive

How did O=C(Nc1cccc(Cl)c1N1CCCC1)c1ccco1 do in these assays?
hERG protect: -8; KCNK3 inh: inactive; KCNQ1 act: inactive; KCNK9 inh: -9.9*; KCNQ1 inh: inactive; KCNK9 block conf: inactive; Kir2-1 spec: inactive; KCNK9 uninduced: 29%*

How did O=C(N/N=C/c1cc(Cl)cc([N+](=O)[O-])c1O)c1cc(-c2ccccn2)nc2ccccc12 do in these assays?
hERG protect: -18; KCNK3 inh: inactive; KCNQ1 act: inactive; KCNK9 inh: inactive; KCNQ1 inh: inactive; KCNK9 block conf: inactive; Kir2-1 spec: inactive; KCNK9 uninduced: 28%*

Results for CCOC(=O)CSc1cc(CS(=O)c2ccc(Cl)cc2)nc(-c2ccccc2)n1 (stereo unspecified) ?
hERG protect: -9; KCNK3 inh: inactive; KCNQ1 act: inactive; KCNK9 inh: inactive; KCNQ1 inh: inactive

Results for O=C(Nc1cccnc1)c1cn(-c2ccccc2)nc1-c1cccs1 ?
hERG protect: -8; KCNK3 inh: inactive; KCNQ1 act: inactive; KCNK9 inh: inactive; KCNQ1 inh: inactive

Results for Cc1ccccc1C(=O)Nc1sc(C)c(C)c1C(=O)c1ccccc1 ?
hERG protect: -20; KCNK3 inh: inactive; KCNQ1 act: inactive; KCNK9 inh: inactive; KCNQ1 inh: 8*; KCNK9 block conf: inactive; Kir2-1 spec: inactive; KCNK9 uninduced: inactive

Results for Cc1ccc(-c2[nH]ncc2/C=C(\C#N)C(=O)NC2CCCCC2)cc1 ?
hERG protect: -12; KCNK3 inh: inactive; KCNQ1 act: inactive; KCNK9 inh: inactive; KCNQ1 inh: inactive; KCNK9 block conf: inactive; Kir2-1 spec: inactive; KCNK9 uninduced: inactive

What do the screens show for `CCOC(=O)c1c(-c2ccccc2)csc1NC(=O)c1nn(CC)cc1Br`?
hERG protect: -10; KCNK3 inh: inactive; KCNQ1 act: inactive; KCNK9 inh: inactive; KCNQ1 inh: inactive

How did COc1ccc(CCNC(=O)c2noc(C)c2[N+](=O)[O-])cc1OC do in these assays?
hERG protect: -10; KCNK3 inh: inactive; KCNQ1 act: inactive; KCNK9 inh: inactive; KCNQ1 inh: inactive

What do the screens show for `Cc1ccc2nsnc2c1S(=O)(=O)N1CCN(Cc2ccc3c(c2)OCO3)CC1`?
hERG protect: 0; KCNK3 inh: inactive; KCNQ1 act: inactive; KCNK9 inh: inactive; KCNQ1 inh: inactive; KCNK9 block conf: inactive; Kir2-1 spec: inactive; KCNK9 uninduced: inactive

Results for NS(=O)(=O)c1ccc(CCNC(=O)c2coc3ccccc3c2=O)cc1 ?
hERG protect: -3; KCNK3 inh: inactive; KCNQ1 act: inactive; KCNK9 inh: inactive; KCNQ1 inh: inactive

What do the screens show for `Cc1c(C(=O)Nc2ccc3c(c2)OCO3)oc2ccccc12`?
hERG protect: -12; KCNK3 inh: inactive; KCNQ1 act: inactive; KCNK9 inh: -15*; KCNQ1 inh: inactive; KCNK9 block conf: 62%*; Kir2-1 spec: inactive; KCNK9 uninduced: 33%*
